ChEMBL document CHEMBL1938356, “Structure-activity relationship of salicylic acid derivatives on inhibition of TNF-α dependent NFκB activity: Implication on anti-inflammatory effect of N-(5-chlorosalicyloyl)phenethylamine against experimental colitis” (Eur J Med Chem, 2012)
The source made the active and inactive calls. No cut-off for these calls is given here.

What was measured:
[1] = (§1) Inhibition of TNF-alpha-induced NF-kappaB activation in human HCT116 cells after 6 hrs by luciferase reporter gene assay; assay type: cell-based; conditions: HCT-116, 6 h
Summary of the method: (§2)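 HCT116 cells at 50-60% confluence were cotransfected (Fugene) with an NFκB-dependent firefly luciferase plasmid and CMV Renilla plasmid (4 ng). After 24 h, cells received TNF-α (1 ng/ml) plus compound for 6 h, then were lysed. Dual-luciferase read-out, firefly normalized to Renilla. IC50 came from varied concentrations.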

HCT-116 [2] = experiment: Inhibition of TNF-alpha-induced NF-kappaB activation in human HCT116 cells at 1 mM after 6 hrs by luciferase reporter gene assay; assay type: cell-based; summary of the method: as §2
RAW264.7 [3] = conditions: Mus musculus, 5 mM
RAW264.7 [4] = conditions: Mus musculus, 2 to 4 mM
RAW264.7 [5] = experiment: Inhibition of NF-kappaB-mediated iNOS protein expression in LPS-stimulated mouse RAW264.7 cells at 0.1 mM by Western blot analysis; assay type: cell-based
Summary of the method: (§3)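 RAW264.7 cells grown in DMEM with 10% FBS were pretreated 1 h with drug, then stimulated with LPS (1 ng/ml) for 6 h. iNOS was immunoblotted in whole-cell lysates (30-40 µg) with a polyclonal antibody, α-tubulin served as loading control, in duplicate.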

HCT-116 [6] = experiment: as §1; assay type: cell-based; summary of the method: as §2
Rattus norvegicus [7] = experiment: Antiinflammatory activity against trinitrobenzenesulfonic acid-induced colitis in rat assessed as healing of damaged colon at 300 uM administered rectally QD for 6 days; assay type: functional, organism-based
Summary of the method: (§4)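 TNBS colitis in rats: after a 24 h fast with free access to water and light ether anaesthesia, TNBS (15 mg/0.3 ml/rat in 50% aqueous ethanol) was instilled through a rectal cannula whose tip sat 8 cm proximal to the anus. From day 3, drug in PBS (500 µL; 100 or 300 µM, or sodium 5-aminosalicylate 30 mM) was given rectally once daily for 6 days, then rats were sacrificed.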

Rattus norvegicus [8] = experiment: Antiinflammatory activity against trinitrobenzenesulfonic acid-induced colitis in rat assessed as healing of damaged colon administered rectally QD for 6 days; assay type: functional, organism-based; summary of the method: as §4
Rattus norvegicus [9] = experiment: Antiinflammatory activity against trinitrobenzenesulfonic acid-induced colitis in rat assessed as decrease in myeloperoxidase activity at 100 uM administered rectally QD for 6 days; assay type: functional; design: scale not given: the % may be the effect or the level left; summary of the method: as §4
Rattus norvegicus [10] = experiment: Antiinflammatory activity against trinitrobenzenesulfonic acid-induced colitis in rat assessed as decrease in myeloperoxidase activity at 300 uM administered rectally QD for 6 days; assay type: functional; design: scale not given: the % may be the effect or the level left; summary of the method: as §4
Rattus norvegicus [11] = experiment: Antiinflammatory activity against trinitrobenzenesulfonic acid-induced colitis in rat assessed as decrease in CINC-3 protein at 300 uM administered rectally QD for 6 days; assay type: functional, organism-based; summary of the method: as §4
Rattus norvegicus [12] = experiment: Antiinflammatory activity against trinitrobenzenesulfonic acid-induced colitis in rat assessed as decrease in CINC2 protein expression administered rectally QD for 6 days; assay type: functional, organism-based
Rattus norvegicus [13] = experiment: Antiinflammatory activity against trinitrobenzenesulfonic acid-induced colitis in rat assessed as decrease in COX2 protein administered rectally QD for 6 days; assay type: functional, organism-based; summary of the method: as §4
Rattus norvegicus [14] = experiment: Antiinflammatory activity against trinitrobenzenesulfonic acid-induced colitis in rat assessed as decrease in COX2 protein at 300 uM administered rectally QD for 6 days; assay type: functional, organism-based; summary of the method: as §4
RAW264.7 [15] = experiment: Inhibition of NF-kappaB-mediated iNOS protein expression in LPS-stimulated mouse RAW264.7 cells at 1 to 4 mM by Western blot analysis; assay type: cell-based
Summary of the method: (§5)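 RAW264.7 cells in DMEM with 10% FBS were pretreated with a range of drug concentrations and stimulated with LPS. iNOS was immunoblotted in whole-cell lysates (30-40 µg), α-tubulin served as loading control, in duplicate.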

RAW264.7 [16] = experiment: Inhibition of NF-kappaB-mediated iNOS protein expression in LPS-stimulated mouse RAW264.7 cells at 0.5 to 2 mM by Western blot analysis; assay type: cell-based; summary of the method: as §5
Rattus norvegicus [17] = experiment: Antiinflammatory activity against trinitrobenzenesulfonic acid-induced colitis in rat assessed as decrease in COX2 protein at 30 mM administered rectally QD for 6 days; assay type: functional, organism-based; summary of the method: as §4
Rattus norvegicus [18] = experiment: Antiinflammatory activity against trinitrobenzenesulfonic acid-induced colitis in rat assessed as healing of damaged colon at 30 mM administered rectally QD for 6 days; assay type: functional, organism-based; summary of the method: as §4
Rattus norvegicus [19] = experiment: Antiinflammatory activity against trinitrobenzenesulfonic acid-induced colitis in rat assessed as decrease in myeloperoxidase activity at 30 mM administered rectally QD for 6 days; assay type: functional, organism-based; summary of the method: as §4
Rattus norvegicus [20] = experiment: Antiinflammatory activity against trinitrobenzenesulfonic acid-induced colitis in rat assessed as decrease in CINC2 protein expression at 30 mM administered rectally QD for 6 days; assay type: functional, organism-based
RAW264.7 [21] = experiment: Inhibition of NF-kappaB-mediated iNOS protein expression in LPS-stimulated mouse RAW264.7 cells at 0.25 mM by Western blot analysis; assay type: cell-based; summary of the method: as §3

With `CN1CCN(C(=O)c2cc(Cl)ccc2O)CC1` the IC50 [1] was > 250 µM.

With `O=C(O)c1ccccc1O` the inhibition (HCT-116 [2]) was “Active”, the inhibition (RAW264.7 [3]) was “Active” and the inhibition (RAW264.7 [4]) was “Active”.

For `O=C(NCCc1ccccc1)c1cc(Cl)ccc1O`, the inhibition (RAW264.7 [5]) was “Active”, the IC50 [1] was 15 µM and the inhibition (HCT-116 [6]) was “Dose-dependent effect”. For the same compound, the Activity (Rattus norvegicus [7]) was “Active”, the Activity (Rattus norvegicus [8]) was “Dose-dependent effect” and the Activity (Rattus norvegicus [9]) was 60%. The Activity (Rattus norvegicus [10]) was 35%, the Activity (Rattus norvegicus [11]) was “Active” and the Activity (Rattus norvegicus [12]) was “Dose-dependent effect”. The Activity (Rattus norvegicus [13]) was “Dose-dependent effect” and the Activity (Rattus norvegicus [14]) was “Active”.

`CCCCCCNC(=O)c1cc(Cl)ccc1O` showed an IC50 [1] of 95 µM.

For `NC(=O)c1ccccc1O`, the inhibition (HCT-116 [2]) was “Active” and the inhibition (RAW264.7 [15]) was “Active”.

For `CNC(=O)c1cc(Cl)ccc1O`, the IC50 [1] was > 250 µM.

In the case of `O=C(NCCCc1ccccc1)c1cc(Cl)ccc1O`, the inhibition (RAW264.7 [5]) is reported as “Active”, the IC50 [1] is reported as 17 µM and the inhibition (HCT-116 [6]) is reported as “Dose-dependent effect”.

For `O=C(c1cc(Cl)ccc1O)N1CCCCC1`, the IC50 [1] was > 250 µM.

For `O=C(c1cc(Cl)ccc1O)N1CCNCC1`, the IC50 [1] was > 250 µM.

For `CN(C)C(=O)c1cc(Cl)ccc1O`, the IC50 [1] was > 250 µM.

In the case of `NC(=O)c1cc(Cl)ccc1O`, the inhibition (RAW264.7 [16]) is reported as “Active”.

In the case of `COC(=O)c1ccccc1O`, the inhibition (HCT-116 [2]) is reported as “Active”.

In the case of `CC(=O)Oc1ccccc1C(=O)O`, the inhibition (HCT-116 [2]) is reported as “Active”.

With `O=C(O)c1cc(-c2ccc(F)cc2F)ccc1O` the inhibition (HCT-116 [2]) was “Active”.

For `Nc1ccc(O)c(C(=O)O)c1`, the inhibition (HCT-116 [2]) was “Active”, the Activity (Rattus norvegicus [17]) was “Active” and the Activity (Rattus norvegicus [18]) was “Active”. For the same compound, the Activity (Rattus norvegicus [19]) was “Active” and the Activity (Rattus norvegicus [20]) was “Active”.

For `O=C(c1cc(Cl)ccc1O)N1CCN(c2ccccc2)CC1`, the IC50 [1] was > 250 µM.

In the case of `O=C(c1cc(Cl)ccc1O)N1CCOCC1`, the IC50 [1] is reported as > 250 µM.

With `O=C(NCc1ccccc1)c1cc(Cl)ccc1O` the IC50 [1] was 105 µM.

For `O=C(O)c1cc([N+](=O)[O-])ccc1O`, the inhibition (HCT-116 [2]) was “Active”.

With `O=C(NCCc1ccc(O)cc1)c1cc(Cl)ccc1O` the inhibition (RAW264.7 [21]) was “Active”, the IC50 [1] was 91 µM and the inhibition (HCT-116 [6]) was “Dose-dependent effect”.

For `O=C(O)c1cc(Cl)ccc1O`, the inhibition (HCT-116 [2]) was “Active” and the inhibition (RAW264.7 [15]) was “Active”.
